Assay results: ChEMBL document CHEMBL3525897, “Metabolism and quantification of [(18)F]DPA-714, a new TSPO positron emission tomography radioligand” (Drug Metab Dispos, 2013); call rule not given here
One block for each compound: values may come before it.

How the values were obtained:
[1] = Retention time of the compound by LC-MS analysis; type: physicochemical
In short: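 Separation of DPA-714 and its metabolites by LC-MS on reverse-phase Atlantis C18 column (2.1x150 mm) with electrospray ionization.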

[2] = tested on: Liver microsome; assay: Drug level in Sprague-Dawley rat liver microsomes treated with DPA-714 after 15 to 60 mins by LC-MS/MS analysis
[3] = Retention time in baboon plasma treated with [18F]DPA-714 by radio-HPLC analysis; type: ADME, cell-free; conditions: papio anubis
In short: (§1)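 Isoflurane-anaesthetized baboons, 6 PET experiments. Arterial femoral plasma sampled 0-120 min and centrifuged at 4°C, then deproteinated with acetonitrile; pellet radioactivity counted and treated as metabolite. Supernatant run on radio-HPLC (C18 preparative, 0.1% TFA water/acetonitrile 20-80% over 10 min, 5 mL/min). Counts decay-corrected to injection. Parent fraction as % total; data fitted to two exponentials; mean ± sd.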

[4] = Metabolic stability of the compound in baboon plasma assessed as compound remaining by SPE method; type: ADME, cell-free; conditions: papio anubis
In short: (§2)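 Baboon arterial plasma, five samples per animal, n=3. 200 μL diluted to 400 μL with 4% HCl and loaded on HLB SPE cartridge. Washed with water, then 35/65 acetonitrile/water; parent eluted with acetonitrile. All fractions and cartridge counted. Parent given as % of eluted radioactivity or of initial sample. Compared with radio-HPLC; mono-exponential fit.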

[5] = Biodistribution in Sprague-Dawley rat bone marrow at 32.1 +/- 2.8 MBq, iv measured at 120 mins by radio-HPLC analysis; type: ADME, organism-based; conditions: 32.1 MBq
In short: (§3)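 Male Sprague-Dawley rats (250-300 g) given 32.1 ± 2.8 MBq [18F]DPA-714 by tail vein and decapitated 120 min later. Brain sonicated twice in acetonitrile on ice, extracts pooled and concentrated. Plasma acetonitrile-deproteinated. Parent and radiometabolites separated by radio-HPLC (C18, 0.1% TFA water/acetonitrile gradient 20-80% B). Expressed as %ID/g. Thighbone cortex and marrow also counted. Mean ± sd of 2 experiments, 2 rats each.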

[6] = Half life in baboon by radio-HPLC analysis; type: ADME, organism-based; conditions: papio anubis, in vivo; in short: as §1
[7] = Half life in baboon by SPE method; type: ADME, organism-based; conditions: papio anubis, in vivo; in short: as §2
[8] = tested on: Plasma; assay: Metabolic stability of the compound in Sprague-Dawley rat plasma at 20 kBq/ml at 37 degC by radio-HPLC analysis; type: ADME, cell-free
In short: (§4)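 Plasma spiked with 20 kBq/mL [18F]DPA-714, triplicate. Extracted with acetonitrile at time zero, or after incubation at 37°C (190 min for baboon plasma). Parent peak area measured by radio-HPLC.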

[9] = Biodistribution in baboon urinary bladder at 276 +/- 60 MBq, iv up to 90 mins by PET analysis; type: ADME, organism-based; conditions: papio anubis, in vivo, 1.5 h
In short: (§5)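 Whole-body PET (HR+) in male Papio anubis baboons after i.v. 276 ± 60 MBq (4.8 ± 2.1 nmol) [18F]DPA-714. 2D transmission scans for attenuation correction. 3D emission scans of 1 to 4 min per bed step, acquired up to 90 min post-injection. Uptake reported as SUVmax.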

[10] = Drug metabolism in baboon assessed as compound remaining measured at 30 mins by radio-HPLC analysis; type: ADME, organism-based; conditions: papio anubis, in vivo; read-out: Stability; in short: as §1
[11] = Biodistribution in baboon parotid gland at 276 +/- 60 MBq, iv up to 90 mins by PET analysis; type: ADME, organism-based; conditions: papio anubis, in vivo, 1.5 h; in short: as §5
[12] = Biodistribution in baboon duodenum at 276 +/- 60 MBq, iv by PET analysis; type: ADME, organism-based; conditions: papio anubis, in vivo; in short: as §5
[13] = Biodistribution in Sprague-Dawley rat plasma at 32.1 +/- 2.8 MBq, iv measured at 120 mins by radio-HPLC analysis; type: ADME, organism-based; conditions: 32.1 MBq; in short: as §3
[14] = Biodistribution in baboon lung at 276 +/- 60 MBq, iv up to 90 mins by PET analysis; type: ADME, organism-based; conditions: papio anubis, in vivo, 1.5 h; in short: as §5
[15] = Biodistribution in Sprague-Dawley rat brain at 32.1 +/- 2.8 MBq, iv measured at 120 mins by radio-HPLC analysis; type: ADME, organism-based; conditions: 32.1 MBq; in short: as §3
[16] = Drug metabolism in baboon urine assessed as compound remaining measured at 180 mins by radio-HPLC analysis; type: ADME, tissue-based; conditions: papio anubis, read-out: Stability
In short: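 Baboon urine collected by catheter at 180 min after injection. 1 mL injected directly onto the plasma radio-HPLC system (C18, 0.1% TFA water/acetonitrile gradient).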

[17] = Biodistribution in baboon gallbladder at 276 +/- 60 MBq, iv measured at 42 mins by PET analysis; type: ADME, organism-based, Gall bladder; conditions: papio anubis, in vivo, 0.7 h; in short: as §5
[18] = Retention time in baboon plasma by radio-HPLC analysis; type: ADME, cell-free; conditions: papio anubis; in short: as §1
[19] = Biodistribution in baboon spleen at 276 +/- 60 MBq, iv up to 90 mins by PET analysis; type: ADME, organism-based; conditions: papio anubis, in vivo, 1.5 h; in short: as §5
[20] = tested on: Brain; assay: Metabolic stability of the compound in Sprague-Dawley rat brain homogenate at 37 kBq at 37 degC by radio-HPLC analysis; type: ADME, tissue-based
In short: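 Rat brain sonicated in 0.1 M potassium phosphate, pH 7.4, at 4°C and spiked with 37 kBq [18F]DPA-714. Aliquots extracted with acetonitrile at time zero and after 180 min at 37°C. Analysed by radio-HPLC.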

[21] = Biodistribution in baboon liver at 276 +/- 60 MBq, iv up to 90 mins by PET analysis; type: ADME, organism-based; conditions: papio anubis, in vivo, 1.5 h; in short: as §5
[22] = Biodistribution in baboon vertebral bodies at 276 +/- 60 MBq, iv up to 90 mins by PET analysis; type: ADME, organism-based; conditions: papio anubis, in vivo, 1.5 h; in short: as §5
[23] = Chemical stability of the compound in saline; type: physicochemical; conditions: buffer
[24] = Biodistribution in baboon heart at 276 +/- 60 MBq, iv up to 90 mins by PET analysis; type: ADME, organism-based; conditions: papio anubis, in vivo, 1.5 h; in short: as §5
[25] = Metabolic stability of the compound in baboon plasma at 20 kBq/ml at 37 degC by radio-HPLC analysis; type: ADME, cell-free; conditions: papio anubis; in short: as §4
[26] = Ratio of drug level in brain to plasma in Sprague-Dawley rat at 32.1 +/- 2.8 MBq, iv measured at 120 mins by radio-HPLC analysis; type: ADME, organism-based; conditions: brain and plasma, 32.1 MBq, read-out: BPR; in short: as §3
[27] = Biodistribution in baboon kidney at 276 +/- 60 MBq, iv measured at 10 mins by PET analysis; type: ADME, organism-based; conditions: papio anubis, in vivo; in short: as §5
[28] = Drug recovery in baboon by SPE method; type: ADME, organism-based; conditions: papio anubis, in vivo; read-out: Drug recovery; in short: as §2
[29] = Biodistribution in baboon kidney at 276 +/- 60 MBq, iv measured at 90 mins by PET analysis; type: ADME, organism-based; conditions: papio anubis, in vivo, 1.5 h; in short: as §5
[30] = Biodistribution in Sprague-Dawley rat thighbone cortex at 32.1 +/- 2.8 MBq, iv measured at 120 mins by radio-HPLC analysis; type: ADME, organism-based, Bone element; conditions: 32.1 MBq; in short: as §3
[31] = Drug metabolism in baboon assessed as compound remaining measured at 120 mins by radio-HPLC analysis; type: ADME, organism-based; conditions: papio anubis, in vivo; read-out: Stability; in short: as §1
[32] = Drug metabolism in baboon liver microsomes assessed as N,N-diethyl-2-(2-(4-(2-fluoroethoxy)phenyl)-7-(hydroxymethyl)-5-methylpyrazolo[1,5-a]pyrimidin-3-yl)acetamide level after 15 to 60 mins by LC-MS/MS analysis; type: ADME; conditions: papio anubis
In short: (§6)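 Liver microsomes (rat, baboon, or pooled human from 10 donors), 1 mg protein/mL, with DPA-714 100 µM in 0.1 M potassium phosphate, pH 7.4. Preincubated 2 min at 37°C, then started with NADPH-generating system. Run 15, 30 and 60 min; rates from 30 min. Stopped with acetonitrile, filtered, analysed by LC-MS-MS. Rates in nmol/mg/min; mean ± sd of 5 duplicate experiments.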

[33] = tested on: Liver microsome; assay: Drug metabolism in Sprague-Dawley rat liver microsomes assessed as N,N-diethyl-2-(2-(4-(2-fluoroethoxy)phenyl)-7-(hydroxymethyl)-5-methylpyrazolo[1,5-a]pyrimidin-3-yl)acetamide level after 15 to 60 mins by LC-MS/MS analysis; type: ADME; in short: as §6
[34] = tested on: Liver microsome; assay: Drug metabolism in human liver microsomes assessed as N,N-diethyl-2-(2-(4-(2-fluoroethoxy)phenyl)-7-(hydroxymethyl)-5-methylpyrazolo[1,5-a]pyrimidin-3-yl)acetamide level after 15 to 60 mins by LC-MS/MS analysis; type: ADME; in short: as §6
[35] = tested on: Liver microsome; assay: Drug metabolism in Sprague-Dawley rat liver microsomes assessed as N-ethyl-2-(2-(4-(2-fluoroethoxy)phenyl)-5,7-dimethylpyrazolo[1,5-a]pyrimidin-3-yl)acetamide level after 15 to 60 mins by LC-MS/MS analysis; type: ADME; in short: as §6
[36] = tested on: Liver microsome; assay: Drug metabolism in Sprague-Dawley rat liver microsomes assessed as N-ethyl-2-(2-(4-(2-fluoroethoxy)phenyl)-5-(hydroxymethyl)-7-methylpyrazolo[1,5-a]pyrimidin-3-yl)acetamide level after 15 to 60 mins by LC-MS/MS analysis; type: ADME; in short: as §6
[37] = tested on: Liver microsome; assay: Drug metabolism in Sprague-Dawley rat liver microsomes assessed as N,N-diethyl-2-(2-(4-hydroxyphenyl)-5,7-dimethylpyrazolo[1,5-a]pyrimidin-3-yl)acetamide level after 15 to 60 mins by LC-MS/MS analysis; type: ADME; in short: as §6
[38] = Drug metabolism in baboon liver microsomes assessed as N,N-diethyl-2-(2-(4-hydroxyphenyl)-5,7-dimethylpyrazolo[1,5-a]pyrimidin-3-yl)acetamide level after 15 to 60 mins by LC-MS/MS analysis; type: ADME; conditions: papio anubis; in short: as §6
[39] = tested on: Liver microsome; assay: Drug metabolism in Sprague-Dawley rat liver microsomes assessed as N,N-diethyl-2-(2-(4-(2-fluoroethoxy)phenyl)-5,7-bis(hydroxymethyl)pyrazolo[1,5-a]pyrimidin-3-yl)acetamide level after 15 to 60 mins by LC-MS/MS analysis; type: ADME; in short: as §6
[40] = tested on: Liver microsome; assay: Drug metabolism in Sprague-Dawley rat liver microsomes assessed as N,N-diethyl-2-(2-(4-(2-fluoroethoxy)phenyl)-5-(hydroxymethyl)-7-methylpyrazolo[1,5-a]pyrimidin-3-yl)acetamide level after 15 to 60 mins by LC-MS/MS analysis; type: ADME; in short: as §6
[41] = tested on: Liver microsome; assay: Drug metabolism in human liver microsomes assessed as N-ethyl-2-(2-(4-(2-fluoroethoxy)phenyl)-5,7-dimethylpyrazolo[1,5-a]pyrimidin-3-yl)acetamide level after 15 to 60 mins by LC-MS/MS analysis; type: ADME; in short: as §6
[42] = tested on: Liver microsome; assay: Drug metabolism in Sprague-Dawley rat liver microsomes assessed as N,N-diethyl-2-(2-(4-(2-fluoroethoxy)phenyl)-6-hydroxy-5,7-dimethylpyrazolo[1,5-a]pyrimidin-3-yl)acetamide level after 15 to 60 mins by LC-MS/MS analysis; type: ADME; in short: as §6

Retention_time [1]: 14.28 min | Drug metabolism [2]: metabolite_detected
Structure (SMILES): CCN(CC)C(=O)Cc1c(-c2ccc(OCCF)cc2)nn2c(CO)cc(CO)nc12

Retention_time [3]: 8.583 min
Structure (SMILES): CCNC(=O)Cc1c(-c2ccc(OCC[18F])cc2)nn2c(C)cc(C)nc12

Retention_time [3]: 7.25 min
Structure (SMILES): CCNC(=O)Cc1c(-c2ccc(OCC[18F])cc2)nn2c(C)cc(CO)nc12

Retention_time [1]: 16.87 min | Drug metabolism [2]: metabolite_detected
Structure (SMILES): CCN(CC)C(=O)Cc1c(-c2ccc(OCCF)cc2)nn2c(C)cc(CO)nc12

Stability [4]: 95% | tissue uptake at 2 h [5]: 65% | half-life [6]: 19 min | half-life [7]: 12 min | Stability [8]: 180 min | SUVmax [9]: 6.5 | remaining at 0.5 h [10]: 46% | SUVmax [11]: 1.93 | Drug uptake [12]: Active | tissue uptake at 2 h [13]: 15% | SUVmax [14]: 5.67 | tissue uptake at 2 h [15]: 85% | remaining at 3 h [16]: < 2% | SUVmax [17]: 7.31 | Retention_time [18]: 10.083 min | SUVmax [19]: 7.57 | Stability [20]: 180 min | SUVmax [21]: 6.28 | SUVmax [22]: 1.99 | Stability [23]: Stable | SUVmax [24]: 7.42 | Stability [25]: 190 min | Kp at 2 h [26]: 11 | SUVmax [27]: 12.7 | recovery [28]: 94% | SUV [29]: 4.6 | tissue uptake at 2 h [30]: 35% | remaining at 2 h [31]: 11%
Structure (SMILES): CCN(CC)C(=O)Cc1c(-c2ccc(OCC[18F])cc2)nn2c(C)cc(C)nc12 [DPA-714 F-18]

Drug metabolism [32]: 0.46 nmol/mg/min | Drug metabolism [33]: metabolite_detected | Drug metabolism [34]: 0.57 nmol/mg/min | Drug metabolism [35]: 0.82 nmol/mg/min | Drug metabolism [36]: metabolite_detected | Drug metabolism [37]: metabolite_detected | Drug metabolism [38]: 0.64 nmol/mg/min | Drug metabolism [39]: metabolite_detected | Drug metabolism [40]: 0.89 nmol/mg/min | Drug metabolism [41]: 0.45 nmol/mg/min | Drug metabolism [42]: metabolite_detected
Structure (SMILES): CCN(CC)C(=O)Cc1c(-c2ccc(OCCF)cc2)nn2c(C)cc(C)nc12 [DPA-714]
